Experiments:
[1] = system: Rattus norvegicus; test: Antiinflammatory activity in albino rat sub-acute inflammatory model assessed as inhibition of formalin-induced paw edema at 10 mg/kg, po administered 1 hr post challenge for 7 consecutive days measured at day 8 of challenge; type: functional; conditions: in the assay text read “1 hr prior to challenge” for “1 hr post challenge”
[2] = system: Rattus norvegicus; test: Antiinflammatory activity in albino rat acute inflammatory model assessed as inhibition of formalin-induced paw edema at 10 mg/kg, po administered 1 hr prior to challenge measured after 4 hr
[3] = system: Rattus norvegicus; test: Antiinflammatory activity in albino rat acute inflammatory model assessed as inhibition of formalin-induced paw edema at 10 mg/kg, po administered 1 hr prior to challenge measured after 2 hr
[4] = system: Rattus norvegicus; test: Antiinflammatory activity in albino rat sub-acute inflammatory model assessed as inhibition of turpentine-induced granuloma pouch at 10 mg/kg, po administered 1 hr […] for 7 consecutive days measured at day 8 of challenge; type: functional
[5] = system: Rattus norvegicus; test: Antiinflammatory activity in albino rat sub-acute inflammatory model assessed as inhibition of formalin-induced paw edema at 10 mg/kg, po administered 1 hr prior to challenge for 7 consecutive days measured at day 1 of challenge
[6] = system: Rattus norvegicus; test: Antiinflammatory activity in albino rat acute inflammatory model assessed as inhibition of formalin-induced paw edema at 10 mg/kg, po administered 1 hr post challenge measured after 1 hr; type: functional; conditions: in the assay text read “administered 1 hr prior to challenge” for “administered 1 hr post challenge”
Outline: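 Rats were randomised into groups of five. Dosing was 10 mg/kg po, given 1 h before 2% formalin (0.1 mL) was injected subplantar into the left hind paw under light ether anaesthesia. […] Values are mean ± S.E., N = 5 rats.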

[7] = system: Rattus norvegicus; test: Acute toxicity in albino rat at 0.1 to 0.3 g/kg/, po measured after 24 hrs; conditions: in vivo
[8] = Ulcerogenic activity in po dosed albino rat measured after 24 hrs; type: toxicity, organism-based; conditions: in vivo
Outline: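 Male albino rats (180–200 g), five per group, fasted 12 h with water ad libitum. Compounds given orally as two equal doses at 0 and 12 h on three successive days, 300 mg/kg per day. Control received 1% gum acacia po. Rats killed 6 h after the last dose. Stomachs opened along the greater curvature, washed with cold saline and inspected under 3X magnification for hyperemia, hemorrhage, erosion or ulcer.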

[9] = system: Rattus norvegicus; test: Ulcerogenic activity in albino rat assessed as hyperemia at 300 mg/kg/day administered as equal doses at 0 and 12 hrs for three consecutive days measured at 6 hrs post last dose; type: toxicity, organism-based; conditions: in vivo
Outline: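 Male albino rats, 180–200 g, five per group, fasted 12 h with water ad libitum. Dosing was 300 mg/kg/day po, split into equal doses at 0 and 12 h, for 3 successive days. Controls received 1% gum acacia orally. Rats were killed with ether 6 h after the last dose. Stomachs were opened along the greater curvature, washed with cold saline and inspected under a 3X lens for hyperemia, hemorrhage, hemorrhagic erosion or ulcer.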

Row | SMILES | inhibition in vivo at 10 mg/kg [1] [%] | inhibition in vivo at 10 mg/kg [2] [%] | inhibition in vivo at 10 mg/kg [3] [%] | inhibition in vivo at 10 mg/kg [4] [%] | inhibition in vivo at 10 mg/kg [5] [%] | inhibition in vivo at 10 mg/kg [6] [%] | Activity [7] | LD50 at 24 h [8] [mg/kg] | Activity [9]
1 | Cc1c(C(N)=O)sc2c1c(=O)n(Cc1ccccc1)c1nncn21 | 32 | 54 | 43 | 39.4 | 39 | 56 | – | – | –
2 | Cc1c(C(N)=O)sc2c1c(=O)n(Cc1ccccc1)c1n[nH]c(=O)n21 | 37 | 49 | 61 | 38.5 | 43 | 75 | Non-toxic | > 300 | Non-toxic
3 | CCOC(=O)Cc1nnc2n(Cc3ccccc3)c(=O)c3c(C)c(C(N)=O)sc3n12 | 37 | – | – | 39.8 | 46 | – | – | – | –
4 | Cc1c(C(N)=O)sc2c1C(=O)N(Cc1ccccc1)C1=NN=C(c3ccc(Cl)cc3)CN12 | 37 | 46 | 43 | 38.5 | 46 | 44 | – | – | –
5 | Cc1c(C(N)=O)sc2nc(-n3nc(-c4ccc(Cl)cc4)cc3N)n(Cc3ccccc3)c(=O)c12 | 30 | 46 | 52 | 40.3 | 35 | 56 | Non-toxic | > 300 | Non-toxic
6 | Cc1cc(C)n(-c2nc3sc(C(N)=O)c(C)c3c(=O)n2Cc2ccccc2)n1 | 32 | 49 | 39 | 40.3 | 39 | 44 | – | – | –
7 | CC1=NN(c2nc3sc(C(N)=O)c(C)c3c(=O)n2Cc2ccccc2)C(=O)C1 | 34 | 46 | 48 | 38.9 | 39 | 37 | Non-toxic | > 300 | Non-toxic
8 | O=C([O-])Cc1ccccc1Nc1c(Cl)cccc1Cl.[Na+] [DICLOFENAC SODIUM] | – | – | – | – | – | 63 | – | – | Non-toxic
9 | COc1ccc2c(c1)c(CC(=O)O)c(C)n2C(=O)c1ccc(Cl)cc1 [INDOMETHACIN] | – | – | – | – | – | – | – | – | 100%

— ChEMBL document CHEMBL2062422, “Design, synthesis and biological evaluation of some novel thienopyrimidines and fused thienopyrimidines as anti-inflammatory agents” (Eur J Med Chem, 2012)
